Hits are enriched below; roughly 1.9% of the tested compounds scored in any of these assays.
CHRM5 agonist – CHRM5 agonism in calcium assay; P08912; CHO-K1 hM5 cells, Fluo-8 calcium fluorescence; 0% DMSO wells, 100% maximal acetylcholine response; activation, % at 3 µM; 360,000 compounds, 0.19% hits; AID 624037;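 active = activation above the run's mean over test compounds plus 3 SD, cut at about 23% in these data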;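 note: signal is peak over basal fluorescence ratio across the kinetic read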
M4 antag – antagonists of human muscarinic M4 receptor (CHRM4) | P08173 | CHO-hM4 cells, ACh EC80, Fluo-8 calcium fluorescence | inhibition, % at 3 µM | 360,000 compounds, 0.73% hits;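 active = inhibition above its plate's cutoff, the mean inhibition of sample wells plus 3 SD, cut at about 27% in these data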;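 note: 0% = acetylcholine EC80 with DMSO and 100% = DMSO without agonist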
Target sequence (P08173 whole entry, looked up): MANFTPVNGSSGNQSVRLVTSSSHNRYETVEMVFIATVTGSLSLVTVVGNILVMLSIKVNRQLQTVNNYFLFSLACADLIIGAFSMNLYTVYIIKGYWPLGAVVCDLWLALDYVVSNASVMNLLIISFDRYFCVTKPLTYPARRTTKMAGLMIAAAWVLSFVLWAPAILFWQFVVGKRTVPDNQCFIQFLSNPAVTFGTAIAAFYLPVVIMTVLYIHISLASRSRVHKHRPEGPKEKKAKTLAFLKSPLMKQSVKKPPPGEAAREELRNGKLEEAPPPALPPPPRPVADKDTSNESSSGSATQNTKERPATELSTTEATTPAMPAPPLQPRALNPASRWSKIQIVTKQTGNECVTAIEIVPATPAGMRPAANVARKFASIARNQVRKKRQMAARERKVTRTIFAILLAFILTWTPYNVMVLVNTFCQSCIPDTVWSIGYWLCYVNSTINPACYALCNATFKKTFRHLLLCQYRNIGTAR
CHRM5 PAM – positive allosteric modulators of human muscarinic M5 receptor; P08912; activation, % at 3 µM; CHO-K1 hM5, Fluo-8 calcium, ACh EC20 PAM; 0% = ACh EC20, 100% = ACh EC100; 360,000 compounds, 0.3% hits; AID 624038;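 active = activation above the run cutoff, the mean activation of all test compounds plus 3 SD, cut at about 18% in these data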
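System – CHO-K1 hM5 cells · Compound – 3 µM, single dose · Incubation – compound preincubation 140 s before EC20 acetylcholine addition · Technique – Fluo-8 calcium fluorescence · Measure – Max/basal fluorescence ratio as % of EC20–EC100 ACh window · Benchmarks – low control EC20 acetylcholine (0%), high control EC100 acetylcholine (100%) · Replication – singlicate, one well per test compound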
CHRM4 agonist – CHRM4 agonism in calcium assay | CHO-K1 hM4/Gqi5, Fluo-8 calcium fluorescence; vehicle 0%, full acetylcholine response 100% | 360,000 compounds, 0.14% hits | activation, % at 3 µM | AID 624127 | P08173;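 active = activation above the run mean over all test wells plus 3 SD, cut at about 32% in these data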;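 note: peak over basal fluorescence ratio per well then scaled between controls; 0% = DMSO wells and 100% = acetylcholine at EC100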
CHRM5 antagonist – antagonists of human muscarinic M5 receptor (CHRM5); P08912; CHO-hM5 cells, Fluo-8 calcium fluorescence, ACh EC80; inhibition, % at 3 µM; 360,000 compounds, 0.59% hits;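 active = inhibition above a per-plate cutoff, the mean of that plate's test compounds plus 3 SD, cut at about 27% in these data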;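 note: 0% = acetylcholine EC80 with DMSO and 100% = DMSO without agonist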
M4 PAM – potentiates acetylcholine response at human M4 receptor; P08173; CHO-K1 hM4/Gqi5, Fluo-8 calcium fluorescence, ACh EC20; 0% = ACh EC20, 100% = maximal ACh; activation, % at 3 µM; 360,000 compounds, 0.4% hits; AID 624126;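 active = activation above its plate's cutoff, the mean activation of sample wells plus 3 SD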
The depositor's hits bear a star.

SMILES | CHRM5 agonist | M4 antag | CHRM5 PAM | CHRM4 agonist | CHRM5 antagonist | M4 PAM
CCS(=O)(=O)c1ncc(Cl)c(C(=O)Nc2ccc(S(=O)(=O)N3CCC(C)CC3)cc2)n1 | -7 | 47* | -10 | 13 | 27 | -11
Cc1oc(C(=O)O)cc1COc1ccccc1Cl | 30* | -1 | 42* | 1 | 6 | 11
O=C(Nc1c2c(nn1-c1ccc(F)cc1)CS(=O)(=O)C2)c1ccc(Br)o1 | -5 | -13 | -5 | 0 | 17 | -9
CCOc1ccccc1NC(=O)C(OC(=O)c1ccc(CC)cc1)c1ccccc1 (stereo not drawn) | -3 | -24 | -2 | 0 | 1 | 6
CCCCOCCCNC(=O)C[C@@H]1C[C@@]2(C(=O)OCC)CCC=C2N(Cc2ccccc2)C1=O | -1 | -4 | -1 | -1 | 4 | 8
C#CC[N+]1(CC#Cc2ccccc2)CCCCC1 | -17 | -8 | 2 | 2 | 2 | -5
CNS(=O)(=O)c1cc(NC(=O)CCNC(=O)c2ccco2)ccc1C | -3 | -3 | 1 | 0 | 27* | 4
O=C(COC(=O)c1ccc(O)cc1)Nc1ccccc1-c1ccccc1 | 2 | 21 | -19 | 13 | 35* | -13
CCOc1ccc(NC(=O)CN(C)C(=O)c2cccnc2Sc2ccc(C)c(C)c2)cc1OCC | 2 | -7 | 22* | 5 | -2 | 4
O=C(c1cccs1)N1CCN(C23CC4CC(CC(C4)C2)C3)CC1 | -7 | 40* | -6 | 2 | -14 | -17
COc1ccc(NS(=O)(=O)c2cccc(NC(=O)c3ccc(Cl)nc3)c2)cc1 | 5 | 24 | -18 | 15 | 35* | -12
COC(=O)c1ccc(Cl)cc1NC(=O)/C=C/c1ccc(C)o1 | 0 | 1 | 20* | 0 | 16 | 3
Cc1c(COc2ccc3ccccc3c2)nnn1CC(=O)NS(=O)(=O)c1ccccc1C(F)(F)F | 0 | -9 | -3 | 0 | 5 | 9
COc1cccc(Cn2nnc(C(=O)Nc3cc(C)ccc3OC)c2N)c1 | -2 | -13 | -6 | 0 | 2 | 18*
COc1cccc(-n2ccn(CC(=O)NCCc3ccccc3)c(=O)c2=O)c1 | -6 | 3 | -6 | -1 | 16 | -8
O=C(O)CC1(CC(=O)Nc2ccc(F)cc2F)CCCCC1 | 3 | 2 | 19* | 0 | -1 | -4
Cc1ccc(NC(=O)c2nc(S(=O)(=O)Cc3ccccc3C)ncc2Cl)cc1C | -5 | 36* | 0 | 5 | 4 | -8
CCOC(=O)CC1(C)Oc2cc(Cl)ccc2N1S(=O)(=O)c1ccc(C)cc1 (stereo not drawn) | -5 | 24 | -19 | -1 | 31* | -16
c1ccc(CCn2nnc3ccccc32)cc1 | -1 | 10 | -2 | 0 | -1 | -13
Cc1cc(/C=C2\SC(=S)N(C)C2=O)c(C)n1-c1ccccc1O | 6 | 27* | -19 | 12 | 27 | -15
c1csc(CNc2nc(NCC3CCCCC3)c3sccc3n2)c1 | 10 | 27* | -5 | 19 | 26 | -13
O=C(O)C1C2CCC(O2)C1C(=O)Nc1ccc(F)cc1 (stereo not drawn) | -4 | 0 | -14 | 3 | 35* | 8
CCN(CC)c1ccc(S(=O)(=O)N2CCOCC2)cc1NC(=O)COC(=O)/C=C/c1ccc(C)o1 | -2 | 11 | -34 | 22 | 31* | -9
COc1cc(NS(=O)(=O)c2ccc(C)cc2)c2ncccc2c1 | -6 | 26 | -1 | 1 | 22 | 0
NS(=O)(=O)c1ccc(NC(=O)COc2ccc(S(=O)(=O)N3CCCC3)cc2)cc1 | -1 | 2 | -3 | 0 | 22 | -7
SMILES | CHRM5 agonist | M4 antag | CHRM5 PAM | CHRM4 agonist | CHRM5 antagonist | M4 PAM
CCn1cc(C(=O)NCCCOC)c(=O)c2cc(S(=O)(=O)N(C)C3CCCCC3)ccc21 | -1 | -3 | -5 | 6 | -1 | -3
CC1(C(=O)NS(=O)(=O)C2CC2)CCCN(C(=O)c2ccc(F)cc2Cl)C1 (stereo not drawn) | -1 | -1 | 1 | 0 | 1 | 5
CCOc1ccc(OCCC(=O)Nc2ccc(N3CCOCC3)cc2N2CCOCC2)cc1 | 0 | -7 | -1 | 1 | 4 | -2
Cc1c(C)n(C)c2ccc(C(=O)NCCc3ccco3)cc12 | -4 | 3 | -8 | 1 | 22 | 1
O=C1[C@H]2[C@@H](c3ccc(Cl)cc3)N3C(=O)N(c4cccc(Cl)c4)C(=O)[C@@]3(Cc3ccccc3)[C@H]2C(=O)N1C1CCCCC1 | 5 | 0 | 4 | 3 | -3 | 17
Nc1nc(-c2ccccn2)nc(N)c1Cc1ccccc1F | 5 | 22 | 4 | 2 | -8 | 6
COc1ccccc1CC(O)CC1c2c(cc3c(c2OC)OCO3)CCN1C (stereo not drawn) | -6 | 5 | -3 | 1 | 9 | -9
O=C(NCc1cccnc1)c1cccc(S(=O)(=O)N2CCCC2)c1 | -3 | 5 | -3 | 0 | 15 | -1
CN1C(=O)c2cccc3c(Cl)ccc(c23)C1=O | -1 | -15 | 10 | 0 | -9 | 5
Clc1ccc(-c2c(C3=NCCCN3)nnn2-c2ccc(Cl)cc2)cc1 | -1 | 8 | 0 | 2 | 9 | -9
O=C(Nc1ccccc1C(=O)O)c1cc(S(=O)(=O)N2CCCCCC2)ccc1Cl | 0 | -1 | 6 | -2 | -7 | 15
CNC(=O)c1ccc(CN(C)CC(=O)Nc2ccccc2C(=O)NC2CC2)cc1 | 6 | -1 | 0 | 1 | -1 | 5
Cc1ccc(S(=O)(=O)N(CC(=O)NCC2CCCO2)C2CCCCC2)cc1 (stereo not drawn) | -2 | -25 | 4 | 2 | -4 | -1
Cc1ccc(C(=O)N2CCC3(CC2)NCCc2[nH]cnc23)cc1C | -1 | -1 | 0 | 3 | -8 | 17*
C[C@H]1CN([C@@H](C)CO)C(=O)Cc2cc(NC(=O)CCC(F)(F)F)ccc2O[C@H]1CN(C)S(=O)(=O)c1ccc(F)cc1 | -1 | 63* | -2 | -1 | 11 | -17

From PubChem
